Test [1] deals with P388. As to the kind of experiment: Cytotoxicity against mouse P388 cells by MTT assay. It counts as functional, cell-based.
Test [2] deals with A549. Put plainly: Cytotoxicity against human A549 cells by MTT assay. The format is functional, cell-based. Background: Formazan colour is commonly taken as a measure of viable cells.
The test system of test [3] is Candida albicans. As to the kind of experiment: Antifungal activity against Candida albicans ATCC 44506 after 24 hrs by standard microdilution broth technique. It counts as functional. As to conditions: ATCC 44506, 24 h. Summed up: (§1)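 Broth microdilution MIC in 50 μl total volume. C. albicans ATCC 44506 grown in Sabouraud dextrose broth at 37° for 24 h; Cr. neoformans ATCC 32045 in Emmon's modification of Sabouraud dextrose broth at 37° for 48 h. MIC taken as lowest drug concentration giving complete growth inhibition.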

Test [4] relates to Cryptococcus neoformans. As to the kind of experiment: Antifungal activity against Cryptococcus neoformans ATCC 32045 after 48 hrs by standard microdilution broth technique. The format is functional. As to conditions: ATCC 32045, 48 h. Summed up: as §1
In general terms: Broth dilution looks for growth in wells or tubes with falling amounts of substance.

Test [5] in a line: Displacement of [125I]angiotensin 2 from angiotensin 2 receptor in rat aorta smooth muscle cell membrane by genesys gamma counting. Summed up:
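Duplicate tubes: 0.88 nM (final) [125I]angiotensin II, membranes 75–125 μg/ml protein, 3 h at 25°; nonspecific with 1 μM unlabeled angiotensin II. GF/C filtration, gamma counting, nonlinear regression.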
Background: In a radioligand displacement assay an active substance lowers the binding of a labelled ligand.

SMILES strings stand for the structures. Values after ≈ are worked out from the molar mass of the structure shown.

In general, IC50 refers to the concentration that gives 50% inhibition. A lower IC50 goes with inhibition by little substance. What is called MIC is the lowest concentration that inhibits growth of the organism. A lower MIC goes with greater potency. As for `CC1=CCC[C@@H](C)[C@]1(C)CC/C(C)=C/C(=O)N[C@@H]1CCCNC1=O` [SOLLASIN B], the results for the half-inhibitory concentration (IC50) in test [1] and in test [2] were 6 µg/mL (≈ 18 µM) and 17 µg/mL (≈ 51.1 µM), respectively. Also, the MIC in test [3] is 125 µg/mL (≈ 376 µM); in test [4], 31.2 µg/mL (≈ 93.8 µM).

With `CC1=CCC[C@@H](C)[C@]1(C)CC/C(C)=C/C(=O)N[C@@H]1CCCCNC1=O` [SOLLASIN C], the half-inhibitory concentration (IC50) was 63 µM in test [5], 8.4 µg/mL (≈ 24.2 µM) in test [1] and 11 µg/mL (≈ 31.7 µM) in test [2]. Moreover, the MIC in test [3] was found to be 31.2 µg/mL (≈ 90 µM); in test [4] it was 15.6 µg/mL (≈ 45 µM).

As to `COc1cc(/C=C(\C)CC[C@]2(C)C(C)=CCC[C@H]2C)oc(=O)c1` [SOLLASIN D], the IC50 in test [5] is 42 µM; in test [1] it was 5.5 µg/mL (≈ 17.4 µM); in test [2], 11.3 µg/mL (≈ 35.7 µM).

Regarding `CC1=CC(=O)CC(C)(CC[C@]2(C)C(C)=CCC[C@H]2C)O1` (some centres undefined) [SOLLASIN E], the minimum inhibitory concentration (MIC) in test [3] and in test [4] was 25 µg/mL (≈ 90.4 µM) in each case.

These data come from ChEMBL document CHEMBL1147350, “Sesquiterpene-derived metabolites from the deep water marine sponge Poecillastra sollasi” (J Nat Prod, 1993).
